In ChEMBL document CHEMBL1833955, “Optimization of (arylpiperazinylbutyl)oxindoles exhibiting selective 5-HT₇ receptor antagonist activity” (J Med Chem, 2011):

Legend:
[1] = target: T1, Adrenergic receptor alpha-1 (Rattus norvegicus, UniProt P15823+P23944+P43140); experiment: Displacement of [3H]prazosin from alpha1-adrenergic receptor in rat frontal cortex membrane after 45 mins by scintillation spectrometry; type: cell membranes
T1 sequence (P15823 whole entry): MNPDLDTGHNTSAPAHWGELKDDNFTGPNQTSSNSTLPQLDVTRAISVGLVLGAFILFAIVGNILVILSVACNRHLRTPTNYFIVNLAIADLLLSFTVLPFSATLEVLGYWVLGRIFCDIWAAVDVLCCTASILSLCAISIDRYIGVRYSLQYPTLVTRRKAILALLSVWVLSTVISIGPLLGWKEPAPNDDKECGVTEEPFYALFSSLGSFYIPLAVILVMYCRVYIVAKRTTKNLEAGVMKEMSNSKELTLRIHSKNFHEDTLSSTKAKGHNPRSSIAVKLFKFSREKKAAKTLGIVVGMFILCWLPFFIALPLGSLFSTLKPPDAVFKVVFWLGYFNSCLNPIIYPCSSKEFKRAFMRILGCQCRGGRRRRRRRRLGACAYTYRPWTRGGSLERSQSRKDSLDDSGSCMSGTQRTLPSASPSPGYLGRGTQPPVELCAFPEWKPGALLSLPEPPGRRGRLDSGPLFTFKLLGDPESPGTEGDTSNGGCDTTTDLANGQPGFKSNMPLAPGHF
T1 sequence (P23944 whole entry): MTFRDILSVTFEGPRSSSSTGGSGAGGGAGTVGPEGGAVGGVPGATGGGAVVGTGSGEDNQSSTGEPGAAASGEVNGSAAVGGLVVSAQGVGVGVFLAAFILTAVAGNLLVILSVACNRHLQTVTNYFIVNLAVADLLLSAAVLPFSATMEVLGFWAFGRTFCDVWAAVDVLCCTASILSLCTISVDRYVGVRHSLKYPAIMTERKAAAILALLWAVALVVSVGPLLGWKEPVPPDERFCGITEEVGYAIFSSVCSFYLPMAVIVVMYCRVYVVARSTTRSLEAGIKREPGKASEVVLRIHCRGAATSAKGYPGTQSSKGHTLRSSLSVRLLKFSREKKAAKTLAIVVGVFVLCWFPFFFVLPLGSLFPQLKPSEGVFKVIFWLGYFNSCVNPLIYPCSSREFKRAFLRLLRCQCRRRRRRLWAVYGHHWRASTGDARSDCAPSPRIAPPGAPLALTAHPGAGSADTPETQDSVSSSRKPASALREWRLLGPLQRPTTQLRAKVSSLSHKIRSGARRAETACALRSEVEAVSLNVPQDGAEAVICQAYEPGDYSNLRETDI
T1 sequence (P43140 whole entry): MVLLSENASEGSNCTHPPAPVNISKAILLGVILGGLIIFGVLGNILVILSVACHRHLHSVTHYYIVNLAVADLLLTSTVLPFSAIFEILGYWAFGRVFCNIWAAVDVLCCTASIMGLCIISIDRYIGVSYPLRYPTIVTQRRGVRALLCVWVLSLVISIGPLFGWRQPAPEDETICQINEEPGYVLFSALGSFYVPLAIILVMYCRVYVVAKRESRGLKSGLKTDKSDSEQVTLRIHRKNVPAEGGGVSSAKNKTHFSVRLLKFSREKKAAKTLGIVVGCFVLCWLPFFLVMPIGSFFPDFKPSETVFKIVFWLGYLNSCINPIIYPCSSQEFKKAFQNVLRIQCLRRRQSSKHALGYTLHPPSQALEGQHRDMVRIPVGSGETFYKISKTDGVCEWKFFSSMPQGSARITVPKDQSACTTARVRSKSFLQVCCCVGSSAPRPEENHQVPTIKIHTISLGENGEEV
In short: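 Rat frontal cortex tissue frozen on dry ice, homogenised in 50 mM Tris-HCl pH 7.7 and washed by centrifugation. [3H]prazosin at 0.6 nM; 10 μM prazosin defines nonspecific binding. 45 min at 25 °C, GF/B filtration, scintillation counting. Triplicates; Ki from two nine-concentration curves fitted to a single-site model.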

[2] = Metabolic stability in human liver microsomes after 60 mins by HPLC-MS/MS analysis; type: ADME, Microsome; conditions: read-out: Stability
In short: (§1)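 Test compound at 100 nM final incubated with rat or human liver microsomes (0.33 mg/mL) at 37 °C for 0, 5, 15, 30 and 60 min. Buffer Tris-HCl pH 7.4 with Mg2+ and BSA. Reaction started with NADPH and stopped with ice-cold MeOH. Parent compound measured by HPLC-MS/MS, positive-ion MRM.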

[3] = Metabolic stability in rat liver microsomes after 60 mins by HPLC-MS/MS analysis; type: ADME, Microsome; conditions: read-out: Stability; in short: as §1
[4] = Selectivity ratio of Ki for 5-HT1A receptor in rat frontal cortex membrane to Ki for human 5-HT7 receptor; type: cell membranes
[5] = target: 5-hydroxytryptamine receptor 7 (Homo sapiens, UniProt P34969); experiment: Displacement of [3H]CT from human 5-HT7 receptor expressed in CHO cells by scintillation spectrometry; type: cell-based
Chain of 5-hydroxytryptamine receptor 7 (P34969 whole entry): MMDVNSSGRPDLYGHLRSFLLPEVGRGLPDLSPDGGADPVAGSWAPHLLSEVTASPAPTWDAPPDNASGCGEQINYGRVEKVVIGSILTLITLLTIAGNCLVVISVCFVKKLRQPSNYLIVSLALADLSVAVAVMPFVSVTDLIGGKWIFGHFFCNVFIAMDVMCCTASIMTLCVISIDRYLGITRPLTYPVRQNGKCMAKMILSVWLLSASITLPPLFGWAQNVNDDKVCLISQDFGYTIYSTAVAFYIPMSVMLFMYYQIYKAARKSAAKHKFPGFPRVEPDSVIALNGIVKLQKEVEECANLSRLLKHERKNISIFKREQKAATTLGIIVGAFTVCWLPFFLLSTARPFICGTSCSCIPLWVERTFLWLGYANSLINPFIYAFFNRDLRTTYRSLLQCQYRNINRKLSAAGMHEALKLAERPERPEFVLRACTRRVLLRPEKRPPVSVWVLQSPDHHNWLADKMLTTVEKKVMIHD
In short: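 Cloned human 5-HT7 receptor from CHO cells, run under the supplier's recommended conditions with [3H]CT. Nonspecific binding with 25 μM clozapine. Ended by GF/C filtration, then scintillation counting. Ki taken from two nine-concentration displacement curves run in triplicate, single-site fit.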

[6] = target: T2, 5-hydroxytryptamine receptor 1A (Rattus norvegicus) (UniProt P19327); experiment: Displacement of [3H]8-OH-DPAT from 5-HT1A receptor in rat frontal cortex membrane at 10^-7 M after 45 mins by scintillation counting; type: cell membranes
T2 sequence (whole entry): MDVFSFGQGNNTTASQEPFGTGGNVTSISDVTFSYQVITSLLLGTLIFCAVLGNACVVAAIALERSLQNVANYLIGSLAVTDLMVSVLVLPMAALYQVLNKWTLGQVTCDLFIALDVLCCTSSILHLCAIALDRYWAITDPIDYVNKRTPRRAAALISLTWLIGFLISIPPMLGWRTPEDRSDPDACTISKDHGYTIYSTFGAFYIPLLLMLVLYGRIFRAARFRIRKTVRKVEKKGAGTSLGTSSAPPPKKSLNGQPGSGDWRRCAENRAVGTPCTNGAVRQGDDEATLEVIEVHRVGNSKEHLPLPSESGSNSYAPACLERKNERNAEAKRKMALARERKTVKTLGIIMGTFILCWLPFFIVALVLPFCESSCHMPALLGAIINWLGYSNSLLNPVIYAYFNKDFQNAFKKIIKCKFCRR

[7] = Selectivity ratio of Ki for alpha1-adrenergic receptor in rat frontal cortex membrane to Ki for human 5-HT7 receptor; type: cell membranes
[8] = target: T3, 5-hydroxytryptamine receptor 1A (Rattus norvegicus, UniProt P19327); experiment: Displacement of [3H]8-OH-DPAT from 5-HT1A receptor in rat frontal cortex membrane after 45 mins by scintillation counting; type: cell membranes
T3 sequence (P19327 whole entry): T2 sequence (whole entry)
In short: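 Membranes from adult rat frontal cortex, prepared in 50 mM Tris-HCl pH 7.7 with washes and a 37 °C preincubation. Incubation buffer: 6.66 mM CaCl2, 16.66 μM pargyline, 0.166% ascorbic acid. Ligand 1.5 nM [3H]8-OH-DPAT; 10 μM 5-HT defines nonspecific binding. 45 min at 25 °C, GF/B filtration, scintillation counting. Triplicates; Ki from two nine-point curves, single-site fit.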

Ki [1] | remaining at 1 h [2] | remaining at 1 h [3] | Ratio Ki [4] | Ki [5] | inhibition [6] | Ratio Ki [7] | Ki [8] | SMILES
116 nM | 44% | 28% | > 100 | 40 nM | 0% | 3 |  | O=C1Nc2ccc(F)cc2C1CCCCN1CCN(c2ccc(Cl)cc2)CC1 (stereo not drawn)
22 nM |  |  |  | 16 nM |  |  | 243 nM | O=C1Nc2ccccc2C1CCCCN1CCN(c2ccccc2)CC1 (stereo not drawn)
757 nM |  |  |  | 107 nM |  |  |  | O=C1Nc2c(Cl)cc(Cl)cc2C1CCCCN1CCN(c2ccc(Cl)cc2)CC1 (stereo not drawn)
380 nM | 28% | 17% |  | 139 nM | 11% | 3 |  | CCC1(CCCCN2CCN(c3ccc(Cl)cc3Cl)CC2)C(=O)Nc2ccccc21 (stereo not drawn)
64 nM |  |  |  | 53 nM |  |  | 30 nM | CCC1(CCCCN2CCN(c3ccccc3Cl)CC2)C(=O)Nc2ccccc21 (stereo not drawn)
55 nM |  |  |  | 25 nM | 6% |  |  | O=C1Nc2cc(F)ccc2C1CCCCN1CCN(c2ccc(Cl)cc2)CC1 (stereo not drawn)
14 nM |  |  |  | 5 nM | 10% |  |  | O=C1Nc2ccccc2C1CCCCN1CCN(c2ccc(F)cc2)CC1 (stereo not drawn)
12.5 nM |  |  |  | 6.7 nM |  |  | 118 nM | O=C1Nc2cc(F)ccc2C1CCCCN1CCN(c2cccc(Cl)c2)CC1 (stereo not drawn)
117 nM | 46% | 16% | > 100 |  | 16% | 13 |  | CCC1(CCCCN2CCN(c3cccc(Cl)c3)CC2)C(=O)Nc2cc(F)c(Cl)cc21 (stereo not drawn)
 |  |  |  | 5.1 nM |  |  | 36 nM | CCC1(CCCCN2CCN(c3cccc(C(F)(F)F)c3)CC2)C(=O)Nc2ccccc21 (stereo not drawn)
42 nM | 52% | 10% | 257 | 7 nM |  | 6 |  | O=C1Nc2ccccc2C1CCCCN1CCN(c2ccc(Cl)cc2)CC1 (stereo not drawn)

SMILES | Ki [1] | remaining at 1 h [2] | remaining at 1 h [3] | Ratio Ki [4] | Ki [5] | inhibition [6] | Ratio Ki [7] | Ki [8]
CCC1(CCCCN2CC=C(c3ccc(F)cc3)CC2)C(=O)Nc2ccccc21 (stereo not drawn) | 46 nM |  |  |  |  | 62% |  | 
O=C1Nc2cc(F)ccc2C1CCCCN1CC=C(c2cccc(Cl)c2)CC1 (stereo not drawn) |  |  |  |  | 13 nM | 72% |  | 
